Activity calls are given as the source filed them. The calls are words filed in the database; no cut-off is given here.
Key:
Trypanosoma cruzi = test: Antitrypanosomal activity against Trypanosoma cruzi amastigote form infected in human U2OS cells assessed as parasite growth inhibition at 50 uM after 72 hrs relative to control; assay type: functional; conditions: for inhibition of growth at 50 µM: read-out: GI
Procedure, shortened: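 U2OS monolayers grown for 24 h, then infected with tissue-derived trypomastigotes of T. cruzi Y strain. Compounds were added 24 h after infection at 50 μM (single-point) or in dose-response, with 72 h exposure. Plates were fixed, stained and analysed by high-content imaging; activity was normalized to infected and non-infected controls. Means of at least two experiments; benznidazole as reference.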

CYP1A2 = molecular target: T1, CYP1A2 (Homo sapiens, UniProt P05177); test: Inhibition of human microsomal CYP1A2 expressed in baculovirus infected BTI-TN-5B1-4 cells at 10 uM incubated for 30 mins by luciferase assay relative to control; assay type: ADME
T1 sequence (P05177 whole entry): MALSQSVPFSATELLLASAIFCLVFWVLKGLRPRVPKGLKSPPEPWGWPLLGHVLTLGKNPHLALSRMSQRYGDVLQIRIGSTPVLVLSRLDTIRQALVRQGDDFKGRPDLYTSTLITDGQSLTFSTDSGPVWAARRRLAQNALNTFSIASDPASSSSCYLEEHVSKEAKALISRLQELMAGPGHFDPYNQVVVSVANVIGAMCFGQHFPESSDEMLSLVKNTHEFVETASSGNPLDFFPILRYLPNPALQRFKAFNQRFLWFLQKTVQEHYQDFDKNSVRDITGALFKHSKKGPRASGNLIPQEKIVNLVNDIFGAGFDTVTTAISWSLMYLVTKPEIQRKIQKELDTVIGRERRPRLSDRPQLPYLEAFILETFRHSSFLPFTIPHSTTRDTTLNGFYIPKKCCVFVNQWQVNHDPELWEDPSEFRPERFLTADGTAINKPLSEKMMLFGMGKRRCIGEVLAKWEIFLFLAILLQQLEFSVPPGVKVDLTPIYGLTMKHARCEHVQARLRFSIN
Procedure, shortened: (§1)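 CYP1A2, 2C9, 2C19, 2D6 and 3A4 in microsomes from baculovirus-infected insect cells, each with a P450-Glo luminogenic substrate. Inhibition read as loss of light; single-point at 10 μM, triplicate.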

[1] = Cytotoxicity against human THP1 cells assessed as viable cells at 100 uM after 72 hrs by MTT assay relative to control; assay type: cell-based, THP-1; conditions: read-out: Activity
Procedure, shortened: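 THP-1-derived macrophages exposed to compounds for 72 h, tested at 100 μM or in dose-response; viability read by MTT colorimetric assay.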

[2] = Cytotoxicity against human WI38 cells assessed as growth inhibition at 10 uM after 48 hrs by CellTiter-Glo assay relative to control; values are per cent of control; conditions: WI38 cells
Leishmania infantum = test: Antileishmanial activity against Leishmania infantum amastigote form assessed as parasite growth inhibition at 50 uM after 72 hrs by steady-Glo reagent based assay relative to control; assay type: functional; conditions: read-out: GI
Procedure, shortened: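 Intramacrophage L. infantum amastigotes in THP-1-derived macrophages, tested at 50 μM or in dose-response. Plates held 72 h at 37 °C, 5% CO2. Medium was replaced by PBS, macrophages lysed, and parasites read by Steady-Glo luminescence. High-content imaging gave host cell number, infection ratio (infected/total cells) and parasites per infected cell. Values are means of at least two independent experiments.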

[3] = Cytotoxicity against human A549 cells assessed as growth inhibition at 10 uM after 48 hrs by CellTiter-Glo assay relative to control; values are per cent of control; conditions: A549 cells
[4] = Cytotoxicity against human 786-O cells assessed as inhibition of mitochondrial viability at 10 uM after 6 hrs by CMXRos staining based assay relative to control; assay type: cell-based, 786-0; conditions: read-out: INH
Procedure, shortened: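 Mitochondrial toxicity monitored by MitoTracker Red CMXRos uptake and high-content imaging; compound at 10 μM, triplicate.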

Trypanosoma brucei [5] = test: Potentiation of methotrexate-induced antitrypanosomal activity against Trypanosoma brucei Lister 427 bloodstream form at 10 uM after 72 hrs by resazurin dye-based assay relative to control; assay type: functional
Trypanosoma brucei [6] = test: Antitrypanosomal activity against Trypanosoma brucei Lister 427 bloodstream form assessed as parasite growth inhibition at 50 uM after 72 hrs by SYBR Green assay relative to control; assay type: functional; conditions: for inhibition of growth at 50 µM: Lister 427, 72 h, read-out: GI
CYP3A4 = CYP3A4 (Homo sapiens, UniProt P08684); test: Inhibition of human microsomal CYP3A4 expressed in baculovirus infected BTI-TN-5B1-4 cells at 10 uM incubated for 30 mins by luciferase assay relative to control; assay type: ADME; procedure, shortened: as §1
[7] = Cytotoxicity against human U2OS cells assessed as viable cells at 50 uM after 72 hrs by MTT assay relative to control; assay type: cell-based; conditions: read-out: Activity
hERG (KCNH2) = hERG (KCNH2) (Homo sapiens, UniProt Q12809); test: Inhibition of human ERG at 10 uM incubated for 2 hrs by fluorescence polarisation assay relative to control
CYP2D6 = CYP2D6 (Homo sapiens, UniProt P10635); test: Inhibition of human microsomal CYP2D6 expressed in baculovirus infected BTI-TN-5B1-4 cells at 10 uM incubated for 30 mins by luciferase assay relative to control; assay type: ADME; procedure, shortened: as §1
[8] = molecular target: T2, Pteridine reductase, putative (Trypanosoma brucei) (UniProt Q581W1); test: Inhibition of Trypanosoma brucei PTR1 at 50 uM using H2B as substrate in presence of NADPH by photometric analysis relative to control
T2 sequence (whole entry): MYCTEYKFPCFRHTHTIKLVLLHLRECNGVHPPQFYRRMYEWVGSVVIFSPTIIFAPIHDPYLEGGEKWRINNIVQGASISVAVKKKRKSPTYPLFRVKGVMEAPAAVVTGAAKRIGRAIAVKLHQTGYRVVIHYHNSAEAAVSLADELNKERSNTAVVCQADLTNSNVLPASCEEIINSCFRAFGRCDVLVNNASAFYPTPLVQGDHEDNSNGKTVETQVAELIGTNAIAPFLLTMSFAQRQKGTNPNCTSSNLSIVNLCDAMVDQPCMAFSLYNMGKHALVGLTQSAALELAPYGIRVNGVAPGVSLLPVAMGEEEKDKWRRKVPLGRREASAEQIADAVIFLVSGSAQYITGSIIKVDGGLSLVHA

[9] = molecular target: T3, Pteridine reductase 1 (Leishmania major) (UniProt Q01782); test: Inhibition of Leishmania major PTR1 at 50 uM using H2B as substrate in presence of NADPH by photometric analysis relative to control
T3 sequence (whole entry): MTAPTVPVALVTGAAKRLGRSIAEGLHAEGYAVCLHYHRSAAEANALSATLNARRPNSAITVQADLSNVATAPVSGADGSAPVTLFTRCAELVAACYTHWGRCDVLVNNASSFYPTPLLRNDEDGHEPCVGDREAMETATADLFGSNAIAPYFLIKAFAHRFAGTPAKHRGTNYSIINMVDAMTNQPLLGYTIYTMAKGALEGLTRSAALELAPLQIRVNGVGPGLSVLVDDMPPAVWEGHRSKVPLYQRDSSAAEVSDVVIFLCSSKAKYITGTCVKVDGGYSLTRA

CYP2C19 = CYP2C19 (Homo sapiens, UniProt P33261); test: Inhibition of human microsomal CYP2C19 expressed in baculovirus infected BTI-TN-5B1-4 cells at 10 uM incubated for 30 mins by luciferase assay relative to control; assay type: ADME; procedure, shortened: as §1
CYP2C9 = CYP2C9 (Homo sapiens, UniProt P11712); test: Inhibition of human microsomal CYP2C9 expressed in baculovirus infected BTI-TN-5B1-4 cells at 10 uM incubated for 30 mins by luciferase assay relative to control; assay type: ADME; procedure, shortened: as §1
Aurora kinase B = Aurora kinase B (Homo sapiens, UniProt Q96GD4); test: Inhibition of recombinant full-length human aurora B kinase expressed in baculovirus system at 10 uM using MBP as substrate incubated for 45 mins by ADP-glo kinase assay; conditions: probe MBP
Procedure, shortened: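 Aurora B activity measured as ADP formation via coupled luciferase ADP-Glo luminescence; single-point at 10 μM, triplicate.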

Trypanosoma brucei [10] = test: Antitrypanosomal activity against Trypanosoma brucei Lister 427 bloodstream form at 10 uM after 72 hrs by resazurin dye-based assay relative to control; assay type: functional
Trypanosoma brucei [11] = test: Potentiation of methotrexate-induced antitrypanosomal activity against Trypanosoma brucei Lister 427 bloodstream form at 10 uM after 72 hrs by resazurin dye-based assay; assay type: functional

Sequence of hERG (KCNH2) (Q12809 whole entry): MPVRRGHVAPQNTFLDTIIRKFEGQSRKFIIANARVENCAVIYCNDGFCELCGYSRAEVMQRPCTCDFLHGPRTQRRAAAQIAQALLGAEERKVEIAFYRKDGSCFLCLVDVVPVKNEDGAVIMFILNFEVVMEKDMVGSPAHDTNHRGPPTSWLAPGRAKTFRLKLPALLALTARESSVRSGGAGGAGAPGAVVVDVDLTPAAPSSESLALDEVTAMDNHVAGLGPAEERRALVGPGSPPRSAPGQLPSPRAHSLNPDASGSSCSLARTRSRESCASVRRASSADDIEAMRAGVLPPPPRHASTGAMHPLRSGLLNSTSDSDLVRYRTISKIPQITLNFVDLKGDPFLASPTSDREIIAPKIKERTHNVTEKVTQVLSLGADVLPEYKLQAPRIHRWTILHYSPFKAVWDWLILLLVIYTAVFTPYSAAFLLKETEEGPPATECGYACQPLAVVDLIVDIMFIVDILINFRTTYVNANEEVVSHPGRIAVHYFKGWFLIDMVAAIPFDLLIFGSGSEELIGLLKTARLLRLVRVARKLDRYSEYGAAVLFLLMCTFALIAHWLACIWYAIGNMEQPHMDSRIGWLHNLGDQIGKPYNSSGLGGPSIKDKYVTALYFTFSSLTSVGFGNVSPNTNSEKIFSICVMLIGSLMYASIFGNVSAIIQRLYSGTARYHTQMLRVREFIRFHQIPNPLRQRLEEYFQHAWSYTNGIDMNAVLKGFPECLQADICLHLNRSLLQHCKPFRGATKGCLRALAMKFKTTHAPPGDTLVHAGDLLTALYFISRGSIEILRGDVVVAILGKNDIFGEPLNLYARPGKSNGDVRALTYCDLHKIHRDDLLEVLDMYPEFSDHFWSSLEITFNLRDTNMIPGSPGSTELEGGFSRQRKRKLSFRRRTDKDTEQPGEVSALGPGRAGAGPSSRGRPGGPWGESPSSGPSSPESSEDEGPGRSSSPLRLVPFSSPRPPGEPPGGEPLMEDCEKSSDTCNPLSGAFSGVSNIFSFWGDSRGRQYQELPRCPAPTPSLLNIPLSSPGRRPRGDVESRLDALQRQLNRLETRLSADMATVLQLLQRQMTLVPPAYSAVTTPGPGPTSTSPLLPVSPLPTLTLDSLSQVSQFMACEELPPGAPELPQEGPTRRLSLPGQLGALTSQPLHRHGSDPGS
Sequence of CYP2C19 (P33261 whole entry): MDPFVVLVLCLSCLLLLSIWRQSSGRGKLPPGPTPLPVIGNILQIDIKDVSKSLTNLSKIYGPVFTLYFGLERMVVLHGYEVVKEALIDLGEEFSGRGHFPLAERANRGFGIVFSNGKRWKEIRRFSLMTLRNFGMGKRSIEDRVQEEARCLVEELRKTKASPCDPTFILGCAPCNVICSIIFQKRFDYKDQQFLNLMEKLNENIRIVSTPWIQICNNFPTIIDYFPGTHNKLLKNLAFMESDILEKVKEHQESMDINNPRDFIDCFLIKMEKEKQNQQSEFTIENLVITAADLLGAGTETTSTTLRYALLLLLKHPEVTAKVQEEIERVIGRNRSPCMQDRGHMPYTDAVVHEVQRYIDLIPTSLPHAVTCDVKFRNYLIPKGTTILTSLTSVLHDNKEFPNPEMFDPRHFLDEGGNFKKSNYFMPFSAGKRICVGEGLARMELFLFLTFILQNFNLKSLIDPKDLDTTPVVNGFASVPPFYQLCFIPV
Sequence of CYP2D6 (P10635 whole entry): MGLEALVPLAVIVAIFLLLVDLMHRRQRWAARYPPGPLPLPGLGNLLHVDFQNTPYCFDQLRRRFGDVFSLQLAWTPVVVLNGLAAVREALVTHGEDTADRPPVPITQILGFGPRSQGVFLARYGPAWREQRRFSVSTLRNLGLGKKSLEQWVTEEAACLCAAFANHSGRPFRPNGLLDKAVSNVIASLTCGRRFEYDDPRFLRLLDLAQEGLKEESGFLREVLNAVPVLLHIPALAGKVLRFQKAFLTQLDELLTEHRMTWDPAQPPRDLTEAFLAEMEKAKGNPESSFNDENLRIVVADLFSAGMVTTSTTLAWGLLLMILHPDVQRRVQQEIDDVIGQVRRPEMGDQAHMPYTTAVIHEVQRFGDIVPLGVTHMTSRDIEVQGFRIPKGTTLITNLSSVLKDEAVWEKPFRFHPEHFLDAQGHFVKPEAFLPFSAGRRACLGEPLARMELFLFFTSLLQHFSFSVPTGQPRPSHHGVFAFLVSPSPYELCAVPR
Sequence of CYP2C9 (P11712 whole entry): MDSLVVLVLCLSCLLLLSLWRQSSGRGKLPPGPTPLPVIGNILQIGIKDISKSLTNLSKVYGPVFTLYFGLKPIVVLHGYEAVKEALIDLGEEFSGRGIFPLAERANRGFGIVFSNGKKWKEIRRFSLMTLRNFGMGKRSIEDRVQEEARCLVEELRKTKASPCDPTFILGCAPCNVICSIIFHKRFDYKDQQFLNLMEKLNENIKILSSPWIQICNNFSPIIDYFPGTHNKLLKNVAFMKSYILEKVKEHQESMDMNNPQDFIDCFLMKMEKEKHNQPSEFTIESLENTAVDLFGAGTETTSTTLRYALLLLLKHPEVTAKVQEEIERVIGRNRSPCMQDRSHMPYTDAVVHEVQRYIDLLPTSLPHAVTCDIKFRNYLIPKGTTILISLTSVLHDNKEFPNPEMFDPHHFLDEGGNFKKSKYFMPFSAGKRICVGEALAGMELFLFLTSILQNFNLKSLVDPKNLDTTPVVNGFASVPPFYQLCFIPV
Sequence of Aurora kinase B (Q96GD4 whole entry): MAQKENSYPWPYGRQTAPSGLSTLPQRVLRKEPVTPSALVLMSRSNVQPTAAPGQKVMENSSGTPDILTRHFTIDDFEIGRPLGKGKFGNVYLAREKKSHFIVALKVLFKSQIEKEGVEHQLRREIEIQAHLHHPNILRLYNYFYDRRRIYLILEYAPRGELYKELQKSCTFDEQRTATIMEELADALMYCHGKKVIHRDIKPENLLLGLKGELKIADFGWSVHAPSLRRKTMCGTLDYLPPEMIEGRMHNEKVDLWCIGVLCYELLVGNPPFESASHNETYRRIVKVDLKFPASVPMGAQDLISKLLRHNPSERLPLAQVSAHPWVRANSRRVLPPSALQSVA
Sequence of CYP3A4 (P08684 whole entry): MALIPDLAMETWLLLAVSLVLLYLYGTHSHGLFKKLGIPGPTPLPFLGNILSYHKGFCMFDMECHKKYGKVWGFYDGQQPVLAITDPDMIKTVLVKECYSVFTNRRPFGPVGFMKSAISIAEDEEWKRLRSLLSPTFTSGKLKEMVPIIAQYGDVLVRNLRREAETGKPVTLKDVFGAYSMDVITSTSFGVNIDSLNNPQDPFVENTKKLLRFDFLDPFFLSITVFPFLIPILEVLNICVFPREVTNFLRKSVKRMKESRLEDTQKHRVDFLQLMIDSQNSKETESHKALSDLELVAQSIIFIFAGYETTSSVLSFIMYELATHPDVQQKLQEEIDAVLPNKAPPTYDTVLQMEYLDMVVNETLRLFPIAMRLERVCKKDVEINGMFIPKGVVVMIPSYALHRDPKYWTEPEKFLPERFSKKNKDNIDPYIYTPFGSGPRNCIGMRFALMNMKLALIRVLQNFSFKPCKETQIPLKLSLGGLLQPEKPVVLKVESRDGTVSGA

Nc1nnc(-c2ccc(O)c(O)c2)s1
inhibition of growth at 50 µM (Trypanosoma cruzi): 16.6%

NC(=S)N/N=C/c1cccc(-c2ccccc2)c1
inhibition at 0.5 h, 10 µM (CYP1A2): 83.9%
viability at 72 h, 100 µM [1]: 45.2%
cell growth (% of control) at 48 h, 10 µM [2]: 111%
inhibition of growth at 50 µM (Leishmania infantum): 35.8%
cell growth (% of control) at 48 h, 10 µM [3]: 110%
cytotoxicity at 6 h, 10 µM [4]: 4.4%
Activity (Trypanosoma brucei [5]): 93.5%
inhibition of growth at 50 µM (Trypanosoma brucei [6]): 0.9%
inhibition at 0.5 h, 10 µM (CYP3A4): 5.26%
viability at 72 h, 50 µM [7]: 112%
inhibition at 2 h, 10 µM (hERG (KCNH2)): 5.99%
inhibition at 0.5 h, 10 µM (CYP2D6): 20.6%
inhibition [8]: 9.25%
inhibition [9]: 3.5%
inhibition at 0.5 h, 10 µM (CYP2C19): -27.2%
inhibition at 0.5 h, 10 µM (CYP2C9): 14.7%
inhibition of growth at 50 µM (Trypanosoma cruzi): 20.2%
inhibition at 0.75 h, 10 µM (Aurora kinase B): -4.25%
Activity (Trypanosoma brucei [10]): 28.5%
PF (Trypanosoma brucei [11]): 1.77

Nc1nnc(-c2cccc(-c3ccc4c(c3)OCO4)c2)s1
growth inhibition (GI) (Trypanosoma cruzi): inactive

Nc1nnc(-c2cccc(Br)c2)s1
inhibition of growth at 50 µM (Trypanosoma cruzi): 41.6%

NC(=S)N/N=C/c1ccc(N)cc1
inhibition at 0.5 h, 10 µM (CYP1A2): -1.56%
viability at 72 h, 100 µM [1]: 74.4%
cell growth (% of control) at 48 h, 10 µM [2]: 121%
inhibition of growth at 50 µM (Leishmania infantum): 38.6%
cell growth (% of control) at 48 h, 10 µM [3]: 125%
cytotoxicity at 6 h, 10 µM [4]: -7.54%
Activity (Trypanosoma brucei [5]): 73.67%
growth inhibition (GI) (Trypanosoma brucei [6]): inactive
inhibition at 0.5 h, 10 µM (CYP3A4): -13.1%
viability at 72 h, 50 µM [7]: 125%
inhibition at 2 h, 10 µM (hERG (KCNH2)): 3.02%
inhibition at 0.5 h, 10 µM (CYP2D6): -6.6%
inhibition [8]: 7.43%
inhibition [9]: 3.6%
inhibition at 0.5 h, 10 µM (CYP2C19): -39.5%
inhibition at 0.5 h, 10 µM (CYP2C9): 3.06%
growth inhibition (GI) (Trypanosoma cruzi): inactive
inhibition at 0.75 h, 10 µM (Aurora kinase B): -10.5%
Activity (Trypanosoma brucei [10]): 4.33%
PF (Trypanosoma brucei [11]): 2.58

COc1ccccc1/C=N/NC(N)=S
inhibition at 0.5 h, 10 µM (CYP1A2): 29.6%
inhibition at 0.5 h, 10 µM (CYP3A4): -23.2%
inhibition at 2 h, 10 µM (hERG (KCNH2)): 5.91%
inhibition at 0.5 h, 10 µM (CYP2D6): -8.91%
inhibition [8]: 5.67%
inhibition [9]: 9.19%
inhibition at 0.5 h, 10 µM (CYP2C19): -52.9%
inhibition at 0.5 h, 10 µM (CYP2C9): -19.8%
inhibition at 0.75 h, 10 µM (Aurora kinase B): -16.9%

COc1cc(-c2nnc(N)s2)cc(OC)c1OC
growth inhibition (GI) (Trypanosoma cruzi): inactive

Nc1nnc(-c2ccco2)s1
growth inhibition (GI) (Trypanosoma cruzi): inactive

Nc1nnc(-c2ccc(-c3ccccc3)cc2)s1
inhibition of growth at 50 µM (Trypanosoma cruzi): 31.2%

COc1ccccc1-c1nnc(N)s1
growth inhibition (GI) (Trypanosoma cruzi): inactive

COc1cc(/C=N/NC(N)=S)cc(OC)c1OC
inhibition at 0.5 h, 10 µM (CYP1A2): 15.1%
viability at 72 h, 100 µM [1]: 40.2%
cell growth (% of control) at 48 h, 10 µM [2]: 111%
inhibition of growth at 50 µM (Leishmania infantum): 7.19%
cell growth (% of control) at 48 h, 10 µM [3]: 140%
cytotoxicity at 6 h, 10 µM [4]: 4.79%
Activity (Trypanosoma brucei [5]): 51.67%
inhibition of growth at 50 µM (Trypanosoma brucei [6]): 0.21%
inhibition at 0.5 h, 10 µM (CYP3A4): -30.2%
viability at 72 h, 50 µM [7]: 65.5%
inhibition at 2 h, 10 µM (hERG (KCNH2)): -1.36%
inhibition at 0.5 h, 10 µM (CYP2D6): -21%
inhibition [8]: 2.13%
inhibition [9]: 7.53%
inhibition at 0.5 h, 10 µM (CYP2C19): -28.1%
inhibition at 0.5 h, 10 µM (CYP2C9): -6.01%
growth inhibition (GI) (Trypanosoma cruzi): inactive
inhibition at 0.75 h, 10 µM (Aurora kinase B): -17.7%
Activity (Trypanosoma brucei [10]): 2.67%
PF (Trypanosoma brucei [11]): 1.92

Reference: ChEMBL document CHEMBL4196006, “Aryl thiosemicarbazones for the treatment of trypanosomatidic infections” (Eur J Med Chem, 2018)
